{"source": "paper PMC12144996", "about": "(Acta Pharmaceutica Sinica. B, 2025)", "key": {"HCoV-OC43": {"test_system": "HCoV-OC43", "experiment": "Anti-human coronavirus activity, viral RNA by qRT-PCR, HCoV-OC43 in HCT-8 cells", "assay_type": "cell-based", "conditions": "Betacoronavirus 1, OC43, HCT-8, read-out: EC50 for HCoV-OC43"}, "HCoV-229E": {"test_system": "HCoV-229E", "experiment": "microbe, parasite or virus in culture", "assay_type": "cell-based", "conditions": "Human coronavirus 229E, Huh-7, read-out: EC50 for HCoV-229E"}, "HCoV-NL63": {"test_system": "HCoV-NL63", "assay_type": "cell-based", "conditions": "Human coronavirus NL63, LLC-MK2, read-out: EC50 for HCoV-NL63"}, "MHV": {"test_system": "MHV", "experiment": "Anti-animal coronavirus activity, viral load by qRT-PCR, MHV in L2 cells", "assay_type": "cell-based, mouse hepatitis virus", "conditions": "Murine coronavirus, 48 h, read-out: EC50 for MHV", "procedure,_shortened": "(§1)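 Cells seeded in 48-well plates and grown 24 h to about 90% confluence, then washed three times with serum-free medium. Infected at MOI 0.01 for 1 h at 37 °C, then given medium with test compound dilutions or DMSO. After 48 h at 37 °C, cells and supernatants were harvested for viral load by qRT-PCR. EC50 taken from the dose–response curve; mean ± SEM.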"}, "PEDV": {"test_system": "PEDV", "experiment": "Anti-animal coronavirus activity, viral load by qRT-PCR, PEDV in Vero E6 cells", "assay_type": "cell-based", "conditions": "Porcine epidemic diarrhea virus, Vero C1008, 48 h, read-out: EC50 for PEDV", "procedure,_shortened": "as §1"}, "TGEV": {"test_system": "TGEV", "experiment": "Anti-animal coronavirus activity, viral load by qRT-PCR, TGEV in ST cells", "assay_type": "cell-based, transmissible gastroenteritis virus", "conditions": "Alphacoronavirus 1, 48 h, read-out: EC50 for TGEV", "procedure,_shortened": "as §1"}, "MHV-A59 [1]": {"test_system": "MHV-A59", "assay_type": "in vivo, mouse hepatitis virus"}, "MHV-A59 [2]": {"test_system": "MHV-A59", "experiment": "Prophylactic ATV006 in MHV-A59-infected BALB/c mice, liver", "assay_type": "in vivo, mouse hepatitis virus"}, "MHV-A59 [3]": {"test_system": "MHV-A59", "experiment": "Prophylactic ATV006 in intranasally MHV-A59-infected BALB/c mice, lung", "assay_type": "in vivo, mouse hepatitis virus", "conditions": "3 dpi", "procedure,_shortened": "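BALB/c mice were inoculated intranasally with 4×10^5 PFU MHV-A59 under mild isoflurane anaesthesia. They received vehicle (n = 6) or test compound at 500, 250, 100 or 50 mg/kg intragastric twice daily as prophylaxis (n = 5). Lungs were taken at 3 dpi for qRT-PCR and for plaque assay on L2 cells (methyl cellulose overlay, crystal violet). Lung sections were zinc formalin-fixed, 4 μm, H&E stained.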"}, "MHV-A59 [4]": {"test_system": "MHV-A59", "experiment": "Therapeutic treatment from 12 hpi in MHV-A59-infected BALB/c mice", "assay_type": "in vivo, mouse hepatitis virus", "conditions": "5 dpi; for Serum ALT and AST (liver injury markers): 50 mg/kg intragastric twice daily from 12 hpi, vs vehicle; for MHV replication in the lung (qRT-PCR and plaque assay): 500 mg/kg intragastric twice daily from 12 hpi", "procedure,_shortened": "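BALB/c mice were infected intranasally with 4×10^5 PFU MHV-A59. At 5 dpi, lung and liver were assayed by qRT-PCR and L2-cell plaque assay. Orbital blood was clotted at room temperature and the serum run in ALT/AST kits.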"}, "MHV-A59 [5]": {"test_system": "MHV-A59", "experiment": "Delayed therapeutic treatment", "assay_type": "in vivo, mouse hepatitis virus", "conditions": "5 dpi; for Viral replication in the lung (qRT-PCR): start 24-96 hpi", "procedure,_shortened": "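BALB/c mice under light isoflurane anaesthesia were infected intranasally with 4×10^5 PFU MHV-A59 in 40 μL DMEM. Test compound was started at delayed times post-infection and given every 12 h. At 5 dpi, lung and liver virus was measured by qRT-PCR and by plaque assay on L2 cells, with methyl cellulose overlay and crystal violet staining. Lungs were scored 0–4 for edema, mononuclear and PMN infiltration and hemorrhage; livers were blindly Ishak-scored. Serum ALT/AST measured by kit.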"}, "MHV-A59 [6]": {"test_system": "MHV-A59", "experiment": "Time-of-addition of ATV006 in MHV-A59-infected cells, viral load", "assay_type": "cell-based, mouse hepatitis virus", "conditions": "ATV006 administered 48 h after the viral infection; MOI = 0.0001"}, "[7]": {"conditions": "rats; cited from earlier work"}, "[8]": {"conditions": "cynomolgus monkeys; cited from earlier work"}, "[9]": {"conditions": "ATV006 500 mg/kg administered at 24 hpi"}, "[10]": {"conditions": "[…], GS-441524 50 mg/kg oral once daily"}, "[11]": {"conditions": "[…], remdesivir 20 mg/kg intraperitoneal once daily"}}, "note": "Read-outs that look alike come from different tables or passages of the source.", "data": [{"smiles": "CC(C)C(=O)OC[C@H]1O[C@@](C#N)(c2ccc3c(N)ncnn23)[C@H](O)[C@@H]1O", "note": "[ATV006]", "values": [{"measurement": "EC50", "setting": "HCoV-OC43", "result": 2900, "unit": "nM"}, {"measurement": "EC50", "setting": "HCoV-229E", "result": 1120, "unit": "nM"}, {"measurement": "EC50", "setting": "HCoV-NL63", "result": 800, "unit": "nM"}, {"measurement": "EC50", "setting": "MHV", "result": 265, "unit": "nM"}, {"measurement": "EC50", "setting": "PEDV", "result": 1050, "unit": "nM"}, {"measurement": "EC50", "setting": "TGEV", "result": 3040, "unit": "nM"}, {"measurement": "Survival", "setting": "MHV-A59 [1]; […], ATV006 2 mg/kg intragastric once daily", "result": "all died by 10 dpi"}, {"measurement": "Mortality and weight loss", "setting": "MHV-A59 [1]; […], ATV006 5 to 50 mg/kg intragastric once daily", "result": "effectively prevented mortality and weight loss"}, {"measurement": "Reduction of viral titers in the liver", "setting": "MHV-A59 [1]; mouse, in vivo, 2 mg/kg", "result": "approximately sixfold"}, {"measurement": "Live virus in the liver (plaque assay)", "setting": "MHV-A59 [1]; mouse, in vivo, 50 mg/kg", "result": "no live virus was found in the liver"}, {"measurement": "Reduction of viral titers in the liver", "setting": "MHV-A59 [1]; mouse, in vivo, 50 mg/kg", "result": "1,000,000 fold"}, {"measurement": "Inflammatory cell infiltration in the liver (histopathology)", "setting": "MHV-A59 [2]; ATV006 50 mg/kg intragastric twice daily", "result": "significant reduction in inflammatory cell infiltration"}, {"measurement": "Serum ALT and AST (liver injury markers)", "setting": "MHV-A59 [2]; ATV006 50 mg/kg intragastric twice daily, 3 dpi, vs control", "result": "lower in the ATV006-treated group than in the control group"}, {"measurement": "Viral titers in the liver (plaque assay)", "setting": "MHV-A59 [2]; ATV006-treated group, prophylactic, 3 dpi", "result": "below the detection limit"}, {"measurement": "Expression of inflammatory cytokines in the liver", "setting": "MHV-A59 [2]; ATV006 prophylactic, 3 dpi", "result": "significant decrease in the expression of various inflammatory cytokines in the liver"}, {"measurement": "Inflammatory cell infiltration in lung (histopathology)", "setting": "MHV-A59 [3]; ATV006 500 mg/kg intragastric twice daily", "result": "vehicle-treated mice had more inflammatory cell infiltration compared to mice treated with ATV006"}, {"measurement": "MHV infectious particles in the lung (plaque assay)", "setting": "MHV-A59 [3]; ATV006 50-500 mg/kg intragastric twice daily", "result": "dose-dependent decrease in the number of MHV infectious particles"}, {"measurement": "Inflammatory cytokines and chemokines in the lung (Ifnβ, Cxcl10, Il6, Il1β, Ifnγ)", "setting": "MHV-A59 [3]; ATV006 prophylactic", "result": "significantly reduced the production of inflammatory cytokines and chemokines in the lung"}, {"measurement": "Serum ALT and AST (liver injury markers)", "setting": "MHV-A59 [4]", "result": "significantly reduced the liver injury markers ALT and AST"}, {"measurement": "MHV replication in the lung (qRT-PCR and plaque assay)", "setting": "MHV-A59 [4]", "result": "significantly inhibited MHV replication in the lung"}, {"measurement": "MHV replication in the liver (qRT-PCR)", "setting": "MHV-A59 [4]; ATV006 2-50 mg/kg intragastric twice daily from 12 hpi", "result": "inhibited MHV replication in a dose-dependent manner"}, {"measurement": "Virus titers in the liver (plaque assay)", "setting": "MHV-A59 [4]; ATV006 at 2, 10, 25, 50 mg/kg twice daily from 12 hpi", "result": "below the detection limit of the plaque assay"}, {"measurement": "MHV replication in the liver (qRT-PCR)", "setting": "MHV-A59 [5]; ATV006 2 mg/kg, delayed treatment", "result": "ineffective"}, {"measurement": "Liver pathology (Ishak scoring)", "setting": "MHV-A59 [5]; ATV006 10 mg/kg administered at 24, 48 and 72 hpi", "result": "significantly reduced liver piecemeal necrosis, bridging necrosis, circumscribed hepatic necrosis, and portal inflammation"}, {"measurement": "Serum ALT and AST levels", "setting": "MHV-A59 [5]; ATV006 10 mg/kg, delayed treatment", "result": "alleviated liver injury"}, {"measurement": "Virus titers in the liver (plaque assay)", "setting": "MHV-A59 [5]; ATV006 50 mg/kg administered as late as 96 hpi", "result": "reduced virus titers to levels undetectable by plaque assay"}, {"measurement": "Viral replication in the lung (qRT-PCR)", "setting": "MHV-A59 [5]; ATV006 250 mg/kg every 12 h", "result": "significant inhibition of viral replication only when ATV006 treatment (250 mg/kg) began no later than 24 hpi"}, {"measurement": "Bleeding in the lungs (hemorrhage score)", "setting": "MHV-A59 [5]; [9]", "result": "did not improve significantly"}, {"measurement": "Lung pathology: edema, monocyte and neutrophil infiltration", "setting": "MHV-A59 [5]; [9]", "result": "reduced pulmonary edema and monocyte and neutrophil infiltration"}, {"measurement": "Viral replication in the lung (qRT-PCR)", "setting": "MHV-A59 [5]; ATV006 500 mg/kg every 12 h", "result": "effective when started within 48 hpi"}, {"measurement": "Infectious viral particles in the lungs (plaque assay)", "setting": "MHV-A59 [5]; ATV006 500 mg/kg initiated within 48 hpi", "result": "No infectious viral particles were detected"}, {"measurement": "MHV replication in the liver (qRT-PCR)", "setting": "MHV-A59 [5]; ATV006 10, 25 and 50 mg/kg administered at 24 or 48 hpi", "result": "significantly inhibited MHV replication"}, {"measurement": "Inhibition of MHV-A59 viral load", "setting": "MHV-A59 [6]", "result": "no inhibitory effect was observed"}, {"measurement": "Oral bioavailability", "setting": "[7]", "result": "high oral bioavailability"}, {"measurement": "Oral bioavailability", "setting": "[8]", "result": "high oral bioavailability"}]}, {"smiles": "N#C[C@@]1(c2ccc3c(N)ncnn23)O[C@H](CO)[C@@H](O)[C@H]1O", "note": "[GS-441524, reference compound]", "values": [{"measurement": "Body weight compared with ATV006 (50 mg/kg)", "setting": "MHV-A59 [1]; [10]", "result": "lower than that of mice treated with ATV006"}, {"measurement": "Survival", "setting": "MHV-A59 [1]; [10]", "result": "prevented MHV-infected mice from dying"}, {"measurement": "Serum ALT and AST (liver injury markers)", "setting": "MHV-A59 [4]", "result": "significantly reduced the liver injury markers ALT and AST"}, {"measurement": "MHV replication in the lung (qRT-PCR and plaque assay)", "setting": "MHV-A59 [4]", "result": "only ATV006 significantly inhibited MHV replication in the lung"}, {"measurement": "Virus titers in the liver (plaque assay)", "setting": "MHV-A59 [4]; GS-441524 at 25, 50 mg/kg twice daily from 12 hpi", "result": "below the detection limit of the plaque assay"}]}, {"smiles": "CCC(CC)COC(=O)[C@H](C)N[P@](=O)(OC[C@H]1O[C@@](C#N)(c2ccc3c(N)ncnn23)[C@H](O)[C@@H]1O)Oc1ccccc1", "note": "[remdesivir, reference compound]", "values": [{"measurement": "Body weight compared with ATV006 (50 mg/kg)", "setting": "MHV-A59 [1]; [11]", "result": "lower than that of mice treated with ATV006"}, {"measurement": "Survival", "setting": "MHV-A59 [1]; [11]", "result": "prevented MHV-infected mice from dying"}]}]}
